BindingDB's records for doi:10.1021/jm0582625 (University of Illinois At Urbana-Champaign, 2006)

Key:
Phosphotransferase = target: T1, Phosphotransferase (Trypanosoma cruzi, UniProt Q8ST54); experiment: Inhibitory activity against Trypanosoma cruzi hexokinase
T1 sequence (Q8ST54 whole entry): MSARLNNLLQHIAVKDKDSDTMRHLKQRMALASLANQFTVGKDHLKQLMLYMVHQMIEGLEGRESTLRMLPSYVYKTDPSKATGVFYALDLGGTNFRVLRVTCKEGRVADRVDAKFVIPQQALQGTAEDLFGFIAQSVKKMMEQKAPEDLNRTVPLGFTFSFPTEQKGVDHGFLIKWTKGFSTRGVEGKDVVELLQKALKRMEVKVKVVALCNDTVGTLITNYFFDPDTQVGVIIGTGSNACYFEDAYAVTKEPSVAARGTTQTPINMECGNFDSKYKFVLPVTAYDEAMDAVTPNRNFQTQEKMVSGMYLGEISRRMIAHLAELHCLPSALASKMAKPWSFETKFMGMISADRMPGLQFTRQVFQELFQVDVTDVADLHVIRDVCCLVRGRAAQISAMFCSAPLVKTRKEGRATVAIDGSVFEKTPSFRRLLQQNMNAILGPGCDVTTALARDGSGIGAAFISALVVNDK
Summary of the method: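 Native glycosomal T. cruzi hexokinase, purified by a previously described procedure. Activity was followed as NADPH formation at 340 nm, coupled to D-glucose-6-phosphate dehydrogenase. Inhibition was reported as IC50.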

[1] = target: farnesyl pyrophosphate synthase (Leishmania major); experiment: Inhibitory activity against FPPS in Leishmania major

| Structure (SMILES) | IC50 (Phosphotransferase) [µM] | IC50 [1] [µM] |
| --- | --- | --- |
| CCCNC(P(=O)(O)O)P(=O)(O)O [propylaminomethylene-1,1-bisphosphonate] | > 300 | – |
| O=P(O)(O)C(NC1CC1)P(=O)(O)O [(cyclopropylamino-phosphono-methyl)-phosphonic acid] | > 300 | – |
| O=P(O)(O)C(Cc1cccc(-c2ccccc2)c1)S(=O)(=O)O (stereo not given) [2-biphenyl-3-yl-1-phosphono-ethanesulfonic acid] | – | 11 |
| O=P(O)(O)C(CN[C@@H](CO)c1ccccc1)P(=O)(O)O | > 300 | – |
| C[C@H](NC(P(=O)(O)O)P(=O)(O)O)c1cccc2ccccc12 [(Bis-phosphono-methyl)-((S)-1-naphthalen-1-yl-ethyl)-ammonium] | > 300 | – |
